For 22 molecules, IC50 and ΔTm results are on record in ChEMBL document CHEMBL1165879, “Benzimidazole derivatives related to 2,3-acrylonitriles, benzimidazo[1,2-a]quinolines and fluorenes: synthesis, antitumor evaluation in vitro and crystal structure determination” (Eur J Med Chem, 2010).

The term IC50 denotes the concentration at which inhibition is half-maximal. High values mean lower potency, low ones higher potency. One may read the ΔTm as the shift of the melting midpoint relative to a reference.

Bounds are passed on as bounds.

Experiment [1] concerns HeLa. The experiment is described as follows: Cytotoxicity against human HeLa cells after 72 hrs by MTT assay. The format is functional, cell-based. In outline: (§1)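 Cells grown with FBS, 2 mM L-glutamine, penicillin and streptomycin at 37 °C, 5% CO2, humidified. Seeded in 96-well plates on day 0 at densities set by population doubling time. Five 10-fold dilutions (10^-8 to 10^-4 mol/L), freshly prepared, then 72 h exposure, modified NCI DTP method. Three individual experiments. IC50 from dose-response curves by linear regression.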
For orientation: Tetrazolium dyes change colour on reduction, which living cells bring about.

For experiment [2], the system named is MCF7. The experiment is described as follows: Cytotoxicity against human MCF7 cells after 72 hrs by MTT assay. As to conditions: MCF7, 72 h. It is filed as functional, cell-based. In outline: as §1
Experiment [3] has as its system SW-620. The experiment is described as follows: Cytotoxicity against human SW620 cells after 72 hrs by MTT assay. The format is functional, cell-based. Particulars: SW-620, 72 h. The essentials: as §1
Experiment [4] relates to NCI-H460. The experiment is described as follows: Cytotoxicity against human H460 cells after 72 hrs by MTT assay. It is filed as functional, cell-based. Particulars: NCI-H460, 72 h. The essentials:
as §1

In experiment [5] the test system is MIA PaCa-2. As to the kind of experiment: Cytotoxicity against human MIAPaCa2 cells after 72 hrs by MTT assay. Particulars: MIA PaCa-2, 72 h. It is filed as functional, cell-based. The essentials: as §1
For experiment [6], the system named is Calf thymus DNA. The experiment is described as follows: Binding affinity to calf thymus DNA assessed as change in melting temperature at compound/polynucleotide ratio 3 in sodium cacodylate buffer at pH 7. It is filed as nucleic-acid assay. Particulars: Bos taurus; in the assay text read “compound/polynucleotide ratio 0.3” for “compound/polynucleotide ratio 3”. In outline: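 Thermal melting of ct-DNA, alone and with compound, in sodium cacodylate buffer pH 7.0, I = 0.05 mol dm^-3, DMSO under 1%. Absorbance at 260 nm followed against temperature, heated at 1 °C per minute. Ligand absorbance subtracted and scale normalized. Tm taken as transition midpoint, from the first-derivative maximum or graphically by tangent.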

Experiment [7] has as its system Calf thymus DNA. The experiment is described as follows: Binding affinity to calf thymus DNA assessed as change in melting temperature at compound/polynucleotide ratio 0.3 in sodium cacodylate buffer at pH 7. As to conditions: Bos taurus.

With `CC(=O)Nc1ccc2cc(C#N)c3nc4ccccc4n3c2c1`, the IC50 in experiment [1] amounted to 2 µM; in experiment [2], 5 µM; in experiment [3], 5 µM; in experiment [4] it was 90 µM; in experiment [5], 2 µM.
Turning to `N#Cc1cc2ccc(Br)cc2n2c1nc1ccccc12`, the IC50 in experiment [1] was 20 µM; in experiment [2] it was 37 µM; in experiment [3], 13 µM; in experiment [4], 37 µM; in experiment [5] it was over 50 µM.
Consider `Cn1ccc2cc(C#N)c3nc4ccccc4n3c21`, for which the IC50 was found to be 0.7 µM in experiment [1]; 11 µM in experiment [2]; 25 µM in experiment [3]; 22 µM in experiment [4]; 4 µM in experiment [5]. In experiment [6], the ΔTm came to 2.4 °C.
`N#Cc1cc2ccc(F)cc2n2c1nc1ccccc12`: the IC50 in experiment [1] came out at 29 µM; in experiment [2] it was 50 µM; in experiment [3] it was 22 µM; in experiment [4] it was 26 µM; in experiment [5] it was 28 µM. The ΔTm in experiment [6] was found to be 4.4 °C.
For `Cc1ccc2cc(C#N)c3nc4ccccc4n3c2c1`, the IC50 is over 100 µM in experiment [1]; 70 µM in experiment [2]; over 100 µM in experiment [3]; over 100 µM in experiment [4]; over 100 µM in experiment [5]. Also, the shift in melting temperature (ΔTm) in experiment [6] came out at 4.8 °C.
On to `N#C/C(=C\c1cccs1)c1nc2ccccc2[nH]1`, for which the IC50 in experiment [1] is 8 µM; in experiment [2], 30 µM; in experiment [3] it was 48 µM; in experiment [4], over 50 µM; in experiment [5] it was over 50 µM.
In the case of `N#C/C(=C\c1ccc(F)cc1)c1nc2ccccc2[nH]1`, the IC50 in experiment [1] was determined as 15 µM; in experiment [2], 14 µM; in experiment [3], 59 µM; in experiment [4], 43 µM; in experiment [5], 18 µM. Also, in experiment [7], the ΔTm stood at 3 °C.
For `Cc1ccc(/C=C(\C#N)c2nc3ccccc3[nH]2)cc1`, the IC50 in experiment [1] was determined as 20 µM; in experiment [2], 8 µM; in experiment [3] it was 87 µM; in experiment [4], 81 µM; in experiment [5] it was 32 µM. Also, the ΔTm in experiment [6] came out at 2.9 °C.
With `N#C/C(=C\c1ccc(Br)cc1)c1nc2ccccc2[nH]1`, the IC50 was 9 µM in experiment [1]; 19 µM in experiment [2]; over 50 µM in experiment [3]; over 50 µM in experiment [4]; 46 µM in experiment [5].
As to `N#C/C(=C\c1ccco1)c1nc2ccccc2[nH]1`, the IC50 in experiment [1] was 25 µM; in experiment [2] it was 17 µM; in experiment [3], over 50 µM; in experiment [4], over 50 µM; in experiment [5] it was 28 µM.
As to `CN(C)c1ccc(/C=C(\C#N)c2nc3ccccc3[nH]2)cc1`, the IC50 in experiment [1] was over 50 µM; in experiment [2], 4 µM; in experiment [3], over 50 µM; in experiment [4], over 50 µM; in experiment [5], 26 µM.
For `Cn1cccc1/C=C(\C#N)c1nc2ccccc2[nH]1`, the IC50 in experiment [1] came to 0.8 µM; in experiment [2], 13 µM; in experiment [3], 30 µM; in experiment [4], 26 µM; in experiment [5], 4 µM. The ΔTm in experiment [6] came out at 0.4 °C.
On to `COc1ccc(OC)c2c1cc(C#N)c1nc3ccccc3n12`, for which the 50% inhibitory concentration (IC50) in experiment [1] was 5 µM; in experiment [2], 31 µM; in experiment [3], 6 µM; in experiment [4], 14 µM; in experiment [5], 23 µM. Besides, the ΔTm in experiment [6] stood at 4.2 °C.
Regarding `N#C/C(=C\c1ccncc1)c1nc2ccccc2[nH]1`, the IC50 in experiment [1] was 21 µM; in experiment [2] it was 9 µM; in experiment [3], 42 µM; in experiment [4], 78 µM; in experiment [5] it was 57 µM.
For `COc1cccc2c1C(=O)c1c(O)c3c(c(O)c1C2=O)C[C@@](O)(C(=O)CO)C[C@@H]3O[C@H]1C[C@H](N)[C@H](O)[C@H](C)O1` [DOXORUBICIN], the IC50 was determined as 0.04 µM in experiment [2] and 0.01 µM in experiment [5].
`N#Cc1ccc2cc(C#N)c3nc4ccccc4n3c2c1`: the IC50 is 16 µM in experiment [1]; over 50 µM in experiment [2]; 14 µM in experiment [3]; 23 µM in experiment [4]; over 50 µM in experiment [5].
For the molecule `N#Cc1cc2ccsc2n2c1nc1ccccc12`, the IC50 is 19 µM in experiment [1]; 31 µM in experiment [2]; 16 µM in experiment [3]; 30 µM in experiment [4]; 28 µM in experiment [5].
`COc1ccc(OC)c(/C=C(\C#N)c2nc3ccccc3[nH]2)c1`: the IC50 is 1 µM in experiment [1]; 12 µM in experiment [2]; 23 µM in experiment [3]; 27 µM in experiment [4]; 0.8 µM in experiment [5]. Also, in experiment [7], the shift in melting temperature (ΔTm) is 3 °C.
In the case of `N#Cc1cc2ccncc2n2c1nc1ccccc12`, the half-inhibitory concentration (IC50) came out at 45 µM in experiment [1]; 67 µM in experiment [2]; 30 µM in experiment [3]; 57 µM in experiment [4]; 32 µM in experiment [5].
The like results for `CCN(CC)c1ccc(/C=C(\C#N)c2nc3ccccc3[nH]2)c(O)c1` were, in that order, 3 µM, 2 µM, 10 µM, 11 µM and 3 µM.
Turning to `CC(=O)Nc1ccc(/C=C(\C#N)c2nc3ccccc3[nH]2)cc1`, the IC50 in experiment [1] was 3 µM; in experiment [2] it was 4 µM; in experiment [3], over 100 µM; in experiment [4], over 100 µM; in experiment [5], 48 µM.
As for `N#C/C(=C\c1cnc[nH]1)c1nc2ccccc2[nH]1`, the IC50 in experiment [1] is 40 µM; in experiment [2], 92 µM; in experiment [3], 70 µM; in experiment [4] it was over 100 µM; in experiment [5], 30 µM.
